Laboratory results: paper PMC6272098 (Cancer Science, 2018)

Legend:
[1] = 21-day oral dosage in mice ref 22; cited from earlier work
[2] = tested on: tankyrase, Axin1/2, β-catenin; test: Western blot analysis of pharmacodynamic biomarkers in COLO-320DM cells; format: cell-based, human; details: 16 h
Procedure, shortened: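 Cells cultured in RPMI-1640 with 10% heat-inactivated FBS were treated for 16 h. Whole cell lysates were then analysed by western blot.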

[3] = tested on: TCF/LEF reporter activity; test: TCF/LEF luciferase reporter assay, COLO-320DM; format: cell-based, human; details: 30 h
Procedure, shortened: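 Cells were transfected with TCF reporter vectors (including pTcf7wt-luc), then exposed to test compound for 30 h and luciferase activity was read. Comparison was by Tukey-Kramer test against pTcf7wt-luc-transfected DMSO-treated cells.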

[4] = tested on: non-phosphorylated (active) β-catenin; test: Immunofluorescence staining of active β-catenin in COLO-320DM cells; format: cell-based, human; details: 1 μmol/L, 16 h, DMSO 100%
Procedure, shortened: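 Cells were exposed to 1 μmol/L test compound for 16 h, then immunostained with anti-non-phosphorylated β-catenin antibody (D13A1, 1:500) and counterstained with DAPI. Fluorescence images were quantified, and intensity was expressed relative to DMSO-treated cells (100%).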

[5] = tested on: RKO cells; test: BrdU assay; format: cell-based, human; details: 48 h
Procedure, shortened: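 Cells were kept in DMEM with 10% FBS, treated for 48 h, then assayed for BrdU incorporation. DNA synthesis was compared with DMSO-treated (basal) cells by Tukey-Kramer test. Experiments were repeated at least twice; representative data are shown with standard deviation.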

[6] = tested on: COLO-320DM cells; test: BrdU assay; format: cell-based, human; details: 48 h
Procedure, shortened: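 Cells were grown in RPMI-1640 with 10% heat-inactivated FBS and exposed to test compound for 48 h before BrdU incorporation was measured. Tukey-Kramer comparison was against DMSO-treated cells. Experiments were repeated at least twice; representative results are shown with standard deviation.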

[7] = tested on: TCF/LEF reporter activity; test: TCF/LEF luciferase reporter assay, L-Wnt3A-stimulated HEK293T; format: cell-based; details: 30 h
Procedure, shortened: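 HEK293T cells were transfected with TCF luciferase reporters. Conditioned medium from L or L‐Wnt3A cells, prepared per the ATCC protocol, was added together with test compound, and luciferase was read after 30 h. Comparison was by Tukey-Kramer test against pTcf7wt-luc-transfected DMSO controls.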

| Structure (SMILES) | Body weight and small intestine histology in mice [1] | Tankyrase, Axin1/2 and β-catenin protein levels (western blot) [2] | TCF/LEF reporter activity [3] | Immunofluorescence intensity of active β-catenin [4] [%] | DNA synthesis (BrdU) [5] | DNA synthesis (BrdU) relative to basal level ([5]; 10 μmol/L) | DNA synthesis (BrdU) ([6]; 10 μmol/L) | DNA synthesis (BrdU) ([6]; concentrations up to 3 μmol/L) | TCF/LEF luciferase activity [7] |
| --- | --- | --- | --- | --- | --- | --- | --- | --- | --- |
| COc1ccc(C2(CNC(=O)c3ccc(NC(=O)c4ccco4)cc3)CCOCC2)cc1 [JW55] | no body weight alterations or histological changes in the small intestine | – | – | – | – | – | – | – | – |
| O=C(c1cc(Cc2n[nH]c(=O)c3ccccc23)ccc1F)N1CCN(C(=O)C2CC2)CC1 [olaparib] | – | did not affect | no effect | 106 | resistant | half | marginally inhibited | no effects | only marginally inhibited |
